Entries after “also recorded” stand apart in the source; their conditions may differ. Where no end group is shown, it is not given here.
Columns and labels:
[1] = system: Recombinant CD44v3–v10 protein; assay: Competitive inhibition ELISA on recombinant CD44v3–v10 protein; format: binding, human; conditions: in words; CD44v3–v10 protein 1 µg/well; various peptide concentrations; n = 3
Summary of the method: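 Plates were coated with recombinant CD44v3–v10 protein (1 µg/well) and preincubated with candidate or control peptide at various concentrations. Candidate phage binding was then read by phage ELISA: goat anti-M13 (1:200), HRP secondary (1:5,000), TMB, OD450. Inhibition = 100% – 100%×(ODt – ODb)/(ODi – ODb), where ODb is wells lacking anti-M13 antibody.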

CD44v3–v10 protein = CD44v3–v10 protein (Homo sapiens, UniProt P16070); assay: Binding affinity to CD44v3–v10 protein
CD44v3–v10 protein, sequence (P16070 21-699 isoform P16070-4 limits assumed): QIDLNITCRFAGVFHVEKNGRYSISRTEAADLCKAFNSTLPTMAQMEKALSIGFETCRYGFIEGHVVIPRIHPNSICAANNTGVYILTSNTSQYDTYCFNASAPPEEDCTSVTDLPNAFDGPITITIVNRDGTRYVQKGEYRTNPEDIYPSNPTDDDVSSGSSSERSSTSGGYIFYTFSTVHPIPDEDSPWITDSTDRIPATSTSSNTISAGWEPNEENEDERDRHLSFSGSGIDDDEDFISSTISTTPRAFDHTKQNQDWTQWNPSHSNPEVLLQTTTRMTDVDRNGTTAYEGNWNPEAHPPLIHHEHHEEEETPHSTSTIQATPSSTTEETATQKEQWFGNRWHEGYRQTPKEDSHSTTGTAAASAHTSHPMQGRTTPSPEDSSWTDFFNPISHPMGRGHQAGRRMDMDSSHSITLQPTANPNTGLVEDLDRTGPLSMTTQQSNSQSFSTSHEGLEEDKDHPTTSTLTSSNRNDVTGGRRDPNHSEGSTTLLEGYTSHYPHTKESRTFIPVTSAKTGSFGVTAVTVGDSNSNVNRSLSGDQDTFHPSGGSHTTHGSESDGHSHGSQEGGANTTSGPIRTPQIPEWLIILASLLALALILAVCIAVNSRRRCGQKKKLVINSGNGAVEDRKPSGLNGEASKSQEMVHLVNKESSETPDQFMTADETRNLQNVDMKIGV
Summary of the method: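 Biotin-labelled peptide at a range of concentrations was incubated with immobilised recombinant CD44v3–v10 protein, with BSA as the comparison surface. Bound peptide was read as OD values, as in the competitive ELISA. Kd came from fitted binding curves and Scatchard plots. A scrambled peptide was the control. Each point was measured three times, mean ± SD.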

[2] = system: SGC-7901 subcutaneous GC xenograft; assay: In vivo fluorescence imaging of SGC-7901 xenograft models; parameters: species or system BALB/c-nu/nu mice; conditions: FITC labeled, 1 µg/g body weight, tail vein
Summary of the method: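 Male BALB/c nude mice (4–5 weeks, 20–25 g) received 5×10^6 SGC-7901 cells subcutaneously in the axilla, and tumours grew about 3 weeks to 1 cm3. Mice were randomised to two groups of ten. Each group received FITC-peptide probe or FITC-scrambled peptide, 1 µg/g via the tail vein. Under isoflurane, five mice per group were imaged every half hour until the probe was excreted. Signal was expressed as (p/sec/cm2/sr)/(µW/cm2), mean ± SE.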

[3] = system: excised tumor and organs (liver, stomach, kidney, lung, heart) of SGC-7901 xenograft mice; assay: Biodistribution: fluorescence imaging of excised tumor and organs; format: in vivo, BALB/c-nu/nu mice; conditions: FITC labeled, 1 µg/g, i.v., 3 h after injection
MKN-45 cells = assay: Immunofluorescence staining of MKN-45 cells; format: cell-based; conditions: 5 µM FITC-labeled peptide, 37 °C, 10 min, co-stained with anti-CD44v6 antibody
Summary of the method: (§1)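 Gastric cancer cells were grown in RPMI 1640 with 10% FBS and seeded on coverslips overnight. They were fixed in 4% paraformaldehyde and blocked in 3% BSA. Cells were labelled with monoclonal anti-CD44v6 (1:500, 1 h) and a Cy3 secondary, then with 5 µM FITC-peptide at 37 °C for 10 min. Nuclei were stained with DAPI; imaging was by fluorescence microscopy at ×400.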

SGC-7901 cells = assay: Immunofluorescence staining of SGC-7901 cells; format: cell-based; conditions: 5 µM FITC-labeled peptide, 37 °C, 10 min, co-stained with anti-CD44v6 antibody
Summary of the method: as §1

MKN-28 cells = assay: Immunofluorescence staining of MKN-28 cells; format: cell-based; conditions: 5 µM FITC-labeled peptide, 37 °C, 10 min, co-stained with anti-CD44v6 antibody
Summary of the method: as §1

[4] = system: CD44v3–v10 over expressed HEK-293 cells; assay: Immunofluorescence staining of CD44v3–v10 over expressed HEK-293 cells; format: cell-based, human; conditions: 5 µM rhodamine B-labeled peptide; GFP reporter
Summary of the method: (§2)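 HEK-293 cells were grown in DMEM with 10% FBS and transfected 48 h beforehand with a GFP-reporter CD44v3–v10 plasmid or an empty plasmid. Cells were fixed in 4% paraformaldehyde and blocked in 3% BSA. They were then stained with 5 µM rhodamine B-labelled peptide, with scrambled peptide as control. Nuclei were stained with DAPI, and cells were imaged by fluorescence microscopy at ×400.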

[5] = system: HEK-293 cells transfected with empty plasmids; assay: Immunofluorescence staining of HEK-293 cells transfected with empty plasmid; format: cell-based, human; conditions: 5 µM rhodamine B-labeled peptide; GFP reporter
Summary of the method: as §2

[6] = system: CD44v3–v10 over expressed HEK-293 cells; format: binding, human; conditions: in words; 1×10^10 pfu/well, 37 °C, 1 h
Summary of the method: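 HEK-293 cells were transfected with a CD44v3–v10 plasmid or an empty plasmid, and assayed 48 h later. Candidate or unrelated phages (1×10^10 pfu/well) were bound for 1 h at 37 °C, then washed six times. Detection used goat anti-M13 (1:200), HRP secondary (1:5,000) and TMB, read at OD450. Selectivity = (ODpv – ODbv)/(ODpc – ODbc), with backgrounds from cells without phage. Triplicate, mean ± SD.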

THMPSDPGMNLL was tested, and the “Inhibition of candidate phage binding by displayed peptide” value [1] was “dose-dependent manner”.
For ELTVMGYYPGMS [ELT, ELTVMGYYPGMS], the Kd (CD44v3–v10 protein) was 611 nM, the “Elimination (fluorescence signal four hours after injection)” value ([2]; 4 h) was “nearly undetectable” and the “Time of top fluorescent intensity in tumor” value ([2]; n = 5) was 3 h. For the same sequence, the “Distribution in liver and kidney” value [3] was “distributed in liver and kidney”.
With EHDNTGMLYSVD [control peptide] the “Fluorescent staining of MKN-45” value (MKN-45 cells) was “only background staining”, the “Fluorescent staining of SGC-7901” value (SGC-7901 cells) was “only background staining” and the “Fluorescent staining of MKN-28” value (MKN-28 cells) was “only background staining”. The “Fluorescent staining of CD44v3–v10 over expressed HEK-293” value [4] was “only background staining”, the “Fluorescent staining of HEK-293 transfected with empty plasmid” value [5] was “only background staining” and the “Distribution in liver and kidney” value [3] was “distributed in liver and kidney”. The “Strong fluorescence on excised tumor tissue (mice positive/total)” value ([3]; five mice per group) was “not control group”.
In the case of THMPSDPGMNLL [C1], the “Binding activity / affinity / selectivity ranking in phage ELISA” value [6] is reported as “highest binding activity and frequency; also recorded: considerable affinity”.
With ELTVMGYYPGMS [C3] the “Binding activity / affinity / selectivity ranking in phage ELISA” value [6] was “highest binding activity and frequency; also recorded: second highest selectivity; also recorded: highest affinity”.

Source: PMC7723568 (Annals of Translational Medicine, 2020)
